Laboratory results reported in ChEMBL document CHEMBL1143428, “Extended-spectrum-beta-lactamase-producing Enterobacteriaceae strains in various types of private health care centers” (2007).
≈ marks a conversion by molar mass, not a printed value.

Tests used:
Assay type in all cases: functional
Proteus mirabilis [1] = assay: Antimicrobial activity against Proteus mirabilis Pm1-Pm3 expressing TEM-24b gene
Method in brief: (§1)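 Clinical isolates from private health care centers. β-Lactamase content was assigned by isoelectric focusing, PCR with blaTEM-, blaSHV- and blaCTX-M-specific primers, and sequencing. MICs (μg/ml) were reported for amoxicillin, cefoxitin, cefotaxime, ceftazidime, imipenem and ertapenem. Amoxicillin, cefotaxime and ceftazidime were also tested with clavulanic acid held at a fixed 2 μg/ml.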

Klebsiella aerogenes [2] = assay: Antimicrobial activity against Enterobacter aerogenes Ea2 expressing TEM-3 AmpC gene; method in brief: as §1
Escherichia coli [3] = assay: Antimicrobial activity against Escherichia coli Ec2 containing pEc1-B plasmid expressing CTX-M-15 TEM-1 OXA-1 gene; method in brief: as §1
Klebsiella pneumoniae [4] = assay: Antimicrobial activity against Klebsiella pneumoniae Kp1 expressing SHV-4 gene
Method in brief: (§2)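 β-Lactam MICs (μg/ml) measured against clinical Enterobacteriaceae isolates collected from private health care centers. Enzyme content of each isolate was assigned by isoelectric focusing, PCR with blaTEM/blaSHV/blaCTX-M primers and sequencing, with cloning to separate coexisting TEM or SHV genes. In combination tests, the β-lactamase inhibitor clavulanic acid was held at a fixed 2 μg/ml.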

Enterobacter cloacae = assay: Antimicrobial activity against Enterobacter cloacae Ecl1 expressing TEM-24b AmpC TEM-1 gene; method in brief: as §2
Klebsiella pneumoniae [5] = assay: Antimicrobial activity against Klebsiella pneumoniae Kp5 expressing plasmid-mediated cephalosporinase ACC-1 and TEM-1; method in brief: as §2
Proteus mirabilis [6] = assay: Antimicrobial activity against Proteus mirabilis Pm4 expressing TEM-21 gene; method in brief: as §1
Klebsiella aerogenes [7] = assay: Antimicrobial activity against Enterobacter aerogenes Ea1 expressing TEM-24b AmpC +/- TEM-1 or TEM-2 gene; method in brief: as §2
Klebsiella pneumoniae [8] = assay: Antimicrobial activity against Klebsiella pneumoniae Kp4 expressing SHV-12 SHV-1 and plasmid-mediated cephalosporinase CMY-4; method in brief: as §2
Escherichia coli [9] = assay: Antimicrobial activity against Escherichia coli Ec9 expressing TEM-24b TEM-26 gene; method in brief: as §2
Escherichia coli [10] = assay: Antimicrobial activity against Escherichia coli Ec2 containing pEc1-D plasmid expressing CTX-M-15 TEM-1 OXA-1gene; method in brief: as §2
Klebsiella pneumoniae [11] = assay: Antimicrobial activity against Klebsiella pneumoniae Kp2 expressing TEM-15 TEM-17 TEM-1 gene; method in brief: as §2
Klebsiella oxytoca = assay: Antimicrobial activity against Klebsiella oxytoca expressing TEM-11 gene; method in brief: as §1
Klebsiella aerogenes [12] = assay: Antimicrobial activity against Enterobacter aerogenes Ea2 expressing TEM-3 gene; method in brief: as §1
Escherichia coli [13] = assay: Antimicrobial activity against Escherichia coli Ec8 expressing TEM-21 AmpC gene; method in brief: as §1
Escherichia coli [14] = assay: Antimicrobial activity against Escherichia coli Ec6 expressing CTX-M-14 gene; method in brief: as §2
Escherichia coli [15] = assay: Antimicrobial activity against Escherichia coli Ec3 expressing CTX-M-15 TEM-1 OXA-1 gene; method in brief: as §2
Escherichia coli [16] = assay: Antimicrobial activity against Escherichia coli Ec4 expressing CTX-M-1 AmpC gene; method in brief: as §2
Morganella morganii = assay: Antimicrobial activity against Morganella morganii expressing TEM-24b AmpC gene; method in brief: as §2
Escherichia coli [17] = assay: Antimicrobial activity against Escherichia coli Ec7 expressing SHV-12 IRT-6 gene; method in brief: as §1
Escherichia coli [18] = assay: Antimicrobial activity against Escherichia coli Ec5 expressing CTX-M-2 TEM-1 gene; method in brief: as §2
Klebsiella pneumoniae [19] = assay: Antimicrobial activity against Klebsiella pneumoniae Kp3 expressing SHV-2a TEM-1 gene; method in brief: as §2
Klebsiella pneumoniae [20] = assay: Antimicrobial activity against Klebsiella pneumoniae Kp2 expressing TEM-15 gene; method in brief: as §2
Klebsiella aerogenes [21] = assay: Antimicrobial activity against Enterobacter aerogenes Ea1 expressing TEM-24b gene; method in brief: as §1
Escherichia coli [22] = assay: Antimicrobial activity against Escherichia coli Ec2-a containing pEc1-C plasmid expressing CTX-M-15 OXA-1 gene; method in brief: as §1
Escherichia coli [23] = assay: Antimicrobial activity against Escherichia coli Ec10 expressing TEM-24b gene; method in brief: as §2
Escherichia coli [24] = assay: Antimicrobial activity against Escherichia coli Ec1 containing pEc1-A plasmid expressing CTX-M-15 TEM-1 OXA-1 gene; method in brief: as §2

| Structure (SMILES) | MIC (Proteus mirabilis [1]) [µg/mL] | MIC (Klebsiella aerogenes [2]) [µg/mL] | MIC (Escherichia coli [3]) [µg/mL] | MIC (Klebsiella pneumoniae [4]) [µg/mL] | MIC (Enterobacter cloacae) [µg/mL] | MIC (Klebsiella pneumoniae [5]) [µg/mL] | MIC (Proteus mirabilis [6]) [µg/mL] | MIC (Klebsiella aerogenes [7]) [µg/mL] | MIC (Klebsiella pneumoniae [8]) [µg/mL] | MIC (Escherichia coli [9]) [µg/mL] | MIC (Escherichia coli [10]) [µg/mL] | MIC (Klebsiella pneumoniae [11]) [µg/mL] | MIC (Klebsiella oxytoca) [µg/mL] | MIC (Klebsiella aerogenes [12]) [µg/mL] | MIC (Escherichia coli [13]) [µg/mL] | MIC (Escherichia coli [14]) [µg/mL] | MIC (Escherichia coli [15]) [µg/mL] | MIC (Escherichia coli [16]) [µg/mL] | MIC (Morganella morganii) [µg/mL] | MIC (Escherichia coli [17]) [µg/mL] | further results |
| --- | --- | --- | --- | --- | --- | --- | --- | --- | --- | --- | --- | --- | --- | --- | --- | --- | --- | --- | --- | --- | --- |
| C[C@@H](O)[C@H]1C(=O)N2C(C(=O)O)=C(SCCNC=N)C[C@H]12 [IMIPENEM ANHYDROUS] | 1 (≈ 3.34 µM) | 1 (≈ 3.34 µM) | 0.5 (≈ 1.67 µM) | 0.5 (≈ 1.67 µM) | 1 (≈ 3.34 µM) | 0.5 (≈ 1.67 µM) | 1 (≈ 3.34 µM) | 0.5 (≈ 1.67 µM) | 1 (≈ 3.34 µM) | 0.5 (≈ 1.67 µM) | 0.5 (≈ 1.67 µM) | 0.5 (≈ 1.67 µM) | 0.5 (≈ 1.67 µM) | 0.5 (≈ 1.67 µM) | 0.5 (≈ 1.67 µM) | 0.5 (≈ 1.67 µM) | 0.5 (≈ 1.67 µM) | 1 (≈ 3.34 µM) | 4 (≈ 13.4 µM) | 0.5 (≈ 1.67 µM) | MIC (Escherichia coli [18]): 0.5 µg/mL (≈ 1.67 µM); MIC (Klebsiella pneumoniae [19]): 1 µg/mL (≈ 3.34 µM); MIC (Klebsiella pneumoniae [20]): 0.5 µg/mL (≈ 1.67 µM); MIC (Klebsiella aerogenes [21]): 0.5 µg/mL (≈ 1.67 µM); MIC (Escherichia coli [22]): 0.5 µg/mL (≈ 1.67 µM) |
| C[C@@H](O)[C@H]1C(=O)N2C(C(=O)O)=C(S[C@@H]3CN[C@H](C(=O)Nc4cccc(C(=O)O)c4)C3)[C@H](C)[C@H]12 [ERTAPENEM] | 0.01 (≈ 0.021 µM) | 0.2 (≈ 0.421 µM) | 0.1 (≈ 0.21 µM) | 0.02 (≈ 0.0421 µM) | 0.5 (≈ 1.05 µM) | 0.05 (≈ 0.105 µM) | 0.01 (≈ 0.021 µM) | 0.05 (≈ 0.105 µM) | 0.01 (≈ 0.021 µM) | ≤ 0.01 | 0.05 (≈ 0.105 µM) | 0.1 (≈ 0.21 µM) | 0.1 (≈ 0.21 µM) | 0.02 (≈ 0.0421 µM) | 0.1 (≈ 0.21 µM) | 0.02 (≈ 0.0421 µM) | 0.1 (≈ 0.21 µM) | 0.05 (≈ 0.105 µM) | 0.02 (≈ 0.0421 µM) | 0.2 (≈ 0.421 µM) | MIC (Escherichia coli [23]): 0.02 µg/mL (≈ 0.0421 µM); MIC (Escherichia coli [24]): 0.05 µg/mL (≈ 0.105 µM); MIC (Escherichia coli [18]): 0.05 µg/mL (≈ 0.105 µM); MIC (Klebsiella pneumoniae [19]): 0.02 µg/mL (≈ 0.0421 µM); MIC (Klebsiella pneumoniae [20]): 0.02 µg/mL (≈ 0.0421 µM); MIC (Klebsiella aerogenes [21]): 0.02 µg/mL (≈ 0.0421 µM); MIC (Escherichia coli [22]): 0.2 µg/mL (≈ 0.421 µM) |
| CO[C@@]1(NC(=O)Cc2cccs2)C(=O)N2C(C(=O)O)=C(COC(N)=O)CS[C@@H]21 [CEFOXITIN] | 2 (≈ 4.68 µM) | 128 (≈ 299 µM) | 8 (≈ 18.7 µM) | 16 (≈ 37.4 µM) | 512 (≈ 1200 µM) | 8 (≈ 18.7 µM) | 4 (≈ 9.36 µM) | 512 (≈ 1200 µM) | 32 (≈ 74.9 µM) | 4 (≈ 9.36 µM) | 32 (≈ 74.9 µM) | 64 (≈ 150 µM) | 8 (≈ 18.7 µM) | 32 (≈ 74.9 µM) | 128 (≈ 299 µM) | 4 (≈ 9.36 µM) | 32 (≈ 74.9 µM) | 64 (≈ 150 µM) | 128 (≈ 299 µM) | 64 (≈ 150 µM) | MIC (Escherichia coli [23]): 8 µg/mL (≈ 18.7 µM); MIC (Escherichia coli [24]): 4 µg/mL (≈ 9.36 µM); MIC (Escherichia coli [18]): 4 µg/mL (≈ 9.36 µM); MIC (Klebsiella pneumoniae [19]): 4 µg/mL (≈ 9.36 µM); MIC (Klebsiella pneumoniae [20]): 4 µg/mL (≈ 9.36 µM); MIC (Klebsiella aerogenes [21]): 8 µg/mL (≈ 18.7 µM); MIC (Escherichia coli [22]): 8 µg/mL (≈ 18.7 µM) |
| CC(C)(O/N=C(\C(=O)N[C@@H]1C(=O)N2C(C(=O)[O-])=C(C[n+]3ccccc3)CS[C@H]12)c1csc(N)n1)C(=O)O [CEFTAZIDIME] | 8 (≈ 14.6 µM) | 16 (≈ 29.3 µM) | 16 (≈ 29.3 µM) | 128 (≈ 234 µM) | 512 (≈ 937 µM) | 64 (≈ 117 µM) | 1 (≈ 1.83 µM) | 256 (≈ 468 µM) | 4 (≈ 7.32 µM) | 128 (≈ 234 µM) | 1 (≈ 1.83 µM) | 512 (≈ 937 µM) | 128 (≈ 234 µM) | 16 (≈ 29.3 µM) | 64 (≈ 117 µM) | 4 (≈ 7.32 µM) | 256 (≈ 468 µM) | 8 (≈ 14.6 µM) | 128 (≈ 234 µM) | 128 (≈ 234 µM) | MIC (Escherichia coli [23]): 256 µg/mL (≈ 468 µM); MIC (Escherichia coli [24]): 64 µg/mL (≈ 117 µM); MIC (Escherichia coli [18]): 1 µg/mL (≈ 1.83 µM); MIC (Klebsiella pneumoniae [19]): 256 µg/mL (≈ 468 µM); MIC (Klebsiella pneumoniae [20]): 32 µg/mL (≈ 58.5 µM); MIC (Klebsiella aerogenes [21]): 128 µg/mL (≈ 234 µM); MIC (Escherichia coli [22]): 256 µg/mL (≈ 468 µM) |
| CO/N=C(\C(=O)N[C@@H]1C(=O)N2C(C(=O)O)=C(COC(C)=O)CS[C@H]12)c1csc(N)n1 [CEFOTAXIME] | 0.5 (≈ 1.1 µM) | 4 (≈ 8.78 µM) | 64 (≈ 141 µM) | 8 (≈ 17.6 µM) | 64 (≈ 141 µM) | 8 (≈ 17.6 µM) | 2 (≈ 4.39 µM) | 1 (≈ 2.2 µM) | 16 (≈ 35.1 µM) | 1 (≈ 2.2 µM) | 2 (≈ 4.39 µM) | 64 (≈ 141 µM) | 1 (≈ 2.2 µM) | 0.2 (≈ 0.439 µM) | 32 (≈ 70.3 µM) | 32 (≈ 70.3 µM) | 512 (≈ 1120 µM) | 64 (≈ 141 µM) | 16 (≈ 35.1 µM) | 16 (≈ 35.1 µM) | MIC (Escherichia coli [23]): 2 µg/mL (≈ 4.39 µM); MIC (Escherichia coli [24]): 256 µg/mL (≈ 562 µM); MIC (Escherichia coli [18]): 32 µg/mL (≈ 70.3 µM); MIC (Klebsiella pneumoniae [19]): 2 µg/mL (≈ 4.39 µM); MIC (Klebsiella pneumoniae [20]): 8 µg/mL (≈ 17.6 µM); MIC (Klebsiella aerogenes [21]): 1 µg/mL (≈ 2.2 µM); MIC (Escherichia coli [22]): 256 µg/mL (≈ 562 µM) |
